Assay [1] concerns HFF. The assay is described as follows: Cytotoxicity produced in stationary HFF cells was determined by microscopic inspection of uninfected cells. The following applies: Homo sapiens. Type of assay: functional, cell-based. A digest of the protocol: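 Cytotoxicity was scored visually by microscopy on stationary HFF cells not affected by virus, at the time of HCMV plaque enumeration, in duplicate wells. IC50 came from linear regression of percent inhibition against log concentration.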

Assay [2] relates to HFF. Put plainly: Inhibitory concentration required against human cytomegalovirus (HCMV) expressed in HFF cells was determined by plaque reduction assay. Format: functional, cell-based. A digest of the protocol: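 HCMV Towne strain at about 100 pfu/cm² was adsorbed onto HFF monolayers. Compounds from 10 mg/mL DMSO stocks were diluted in growth medium and added at four to eight concentrations in duplicate wells. After 7–10 days at 37 °C, cells were fixed and stained with crystal violet and plaques counted microscopically. Percent plaque reduction versus no drug was regressed against log concentration to give IC50.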
For orientation: In a plaque reduction assay, fewer plaques than in the control indicate reduced infectivity or spread.

Assay [3] in a line: Cytotoxicity against KB cells was determined by crystal violet staining and spectrophotometric quantitation of dye eluted from stained cells. Format: functional, cell-based. As to conditions: Homo sapiens. Summed up: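 KB cells were seeded at 3000–5000 per well and incubated overnight. Compound was added at six to eight concentrations for 48 h at 37 °C in CO2, covering two population doublings. Cells were fixed in 95% ethanol and stained with 0.1% crystal violet, and the dye was eluted with acidified ethanol and read at 570 nm. IC50 came from regression of percent inhibition against log concentration.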

Assay [4] is described as follows: Inhibitory concentration required against herpes simplex virus type-1 (HSV-1) expressed in BSC-1 cells was determined by ELISA assay. Format: functional, cell-based, Cercopithecidae. Summed up:
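BSC-1 cells (10 000/well, MEM(E) with 10% calf serum) were incubated overnight. Drug (quadruplicate) and HSV-1 at 100 pfu/well were then added, followed by 3 days at 37 °C. Plates were blocked and probed with HRP-conjugated rabbit anti-HSV-1 antibody, developed with TMB and stopped with H2SO4, with absorbance read at 450 and 570 nm. Percent absorbance reduction versus no drug was regressed against log concentration to give IC50.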
(In general: ELISA stands for enzyme-linked immunosorbent assay.)

For assay [5], the system named is HFF. Put plainly: Inhibitory concentration required against human cytomegalovirus (HCMV) C4 strain (UL56 + UL89 mutant gene) expressed in HFF cells was determined by plaque reduction assay. Type of assay: functional, cell-based. Summed up:
(§1)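 HFF monolayers in 24-well dishes were infected with about 100 pfu HCMV per cm² (wild type Towne; mutant strains carry UL56, UL89 or UL56 + UL89 mutations). After adsorption, drug from 10 mg/mL DMSO stock was diluted in medium and added at four to eight concentrations in duplicate wells. Cells were held 7–10 days at 37 °C, then crystal-violet stained and plaques counted against no-drug controls. IC50 came from linear regression of % inhibition versus log10 concentration, averaged over two experiments.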

The subject of assay [6] is HFF. Put plainly: Inhibitory concentration required against human cytomegalovirus (HCMV) wild type expressed in HFF cells was determined by plaque reduction assay. Format: functional, cell-based. Summed up:
as §1

In assay [7] the test system is HFF. Put plainly: Inhibitory concentration required against human cytomegalovirus (HCMV) r56 strain (UL56 mutant gene) expressed in HFF cells was determined by plaque reduction assay. Type of assay: functional, cell-based. Summed up:
as §1

For assay [8], the system named is HFF. The assay is described as follows: Inhibitory concentration required against human cytomegalovirus (HCMV) D10 strain (UL89 mutant gene) expressed in HFF cells was determined by plaque reduction assay. Format: functional, cell-based. Summed up: as §1

What is called IC50 is the midpoint of a concentration-inhibition curve. For `OC[C@H]1O[C@@H](n2c(Cl)nc3cc(Cl)c(Cl)cc32)C[C@@H]1O`, the IC50 with HFF [1] is over 100 µM; with HFF [2], 20 µM.
As to `OC[C@H]1O[C@@H](n2c(Cl)c(-c3ccco3)c3cc(Cl)c(Cl)cc32)C[C@@H]1O`, the half-maximal inhibitory concentration (IC50) in assay [3] was found to be 50 µM; in the assay on HFF [1], 3.2 µM; in the assay on HFF [2], 3.6 µM; in assay [4] it was 20 µM.
Regarding `OC[C@H]1O[C@@H](n2c(Cl)c(-c3ccsc3)c3cc(Cl)c(Cl)cc32)C[C@@H]1O`, the IC50 stood at 50 µM in assay [3], 32 µM with HFF [1], 38 µM in the assay with HFF [2] and 20 µM in assay [4].
For the compound `COc1c(C#N)c2cc(Cl)c(Cl)cc2n1[C@H]1C[C@H](O)[C@@H](CO)O1`, the IC50 in assay [3] was over 100 µM; in the assay with HFF [1], over 100 µM; with HFF [2], 68 µM; in assay [4] it was 90 µM.
In the case of `COc1c(C=O)c2cc(Cl)c(Cl)cc2n1[C@H]1C[C@H](O)[C@@H](CO)O1`, the IC50 is 20 µM in assay [3], 100 µM with HFF [1], over 100 µM in the assay on HFF [2] and over 100 µM in assay [4].
For the compound `CC(=O)c1c(Cl)n([C@H]2C[C@H](O)[C@@H](CO)O2)c2cc(Cl)c(Cl)cc12`, the IC50 is 400 µM in assay [3]; 2.1 µM in the assay on HFF [5]; over 100 µM in the assay on HFF [1]; 0.3 µM with HFF [2]; 8 µM in assay [4]; 0.22 µM in the assay with HFF [6]. Besides, the IC50 in the assay with HFF [7] was 1.8 µM; with HFF [8], 0.76 µM.
`N#Cc1c(Cl)n([C@H]2C[C@H](O)[C@@H](CO)O2)c2cc(Cl)c(Cl)cc12`: the IC50 in assay [3] was 60 µM; in the assay on HFF [1], 32 µM; with HFF [2], 0.3 µM; in assay [4] it was 35 µM.
The like results for `CC(=O)c1c(Br)n([C@H]2C[C@H](O)[C@@H](CO)O2)c2cc(Cl)c(Cl)cc12` were, in that order, over 100 µM, over 100 µM, 0.34 µM and over 100 µM.
For `OC[C@H]1O[C@@H](n2c(Br)nc3cc(Cl)c(Cl)cc32)C(O)[C@@H]1O` (single isomer, unassigned), the IC50 was over 100 µM in assay [3]; 29 µM in the assay on HFF [5]; 130 µM in assay [4]; 0.99 µM in the assay with HFF [6]; 6.7 µM with HFF [7]; 12 µM with HFF [8].
Regarding `OC[C@H]1O[C@@H](n2c(Cl)nc3cc(Cl)c(Cl)cc32)C(O)[C@@H]1O` (single isomer, unassigned), the figures for the IC50 in assay [3] and in assay [4] were 210 µM and 102 µM, respectively.
Consider `N#Cc1c(Cl)n(C2O[C@H](CO)[C@@H](O)C2O)c2cc(Cl)c(Cl)cc12` (single isomer, unassigned), for which the half-maximal inhibitory concentration (IC50) is 35 µM in assay [3] and over 100 µM in assay [4].
As for `N#Cc1c(Cl)n(C2O[C@H](CN=[N+]=[N-])[C@@H](O)C2O)c2cc(Cl)c(Cl)cc12` (single isomer, unassigned), the IC50 is 60 µM in assay [3], over 100 µM in the assay on HFF [1], 3 µM in the assay with HFF [2] and 15 µM in assay [4].
For the compound `O=Cc1c(Cl)n(C2O[C@H](CO)[C@@H](O)C2O)c2cc(Cl)c(Cl)cc12` (single isomer, unassigned), the IC50 in assay [3] was 45 µM; in the assay on HFF [5], 4.8 µM; in assay [4] it was 40 µM; in the assay on HFF [6], 0.46 µM; in the assay on HFF [7], 1.8 µM; in the assay on HFF [8], 0.88 µM.
On to `CC(=O)c1c(Cl)n(C2O[C@H](CO)[C@@H](O)C2O)c2cc(Cl)c(Cl)cc12` (single isomer, unassigned), for which the IC50 amounted to 6.2 µM in the assay with HFF [5], 0.26 µM with HFF [6], 1.2 µM in the assay with HFF [7] and 0.72 µM with HFF [8].
Regarding `C[C@H]1OC(n2c(Cl)nc3cc(Cl)c(Cl)cc32)C(O)[C@@H]1O` (single isomer, unassigned), the IC50 with HFF [1] came out at 100 µM; in the assay with HFF [2], 0.36 µM.
Consider `CC(=O)OC[C@H]1OC(n2c(Cl)c(C=O)c3cc(Cl)c(Cl)cc32)C(O)[C@@H]1O` (single isomer, unassigned), for which the IC50 in the assay with HFF [5] amounted to 3.3 µM; in the assay with HFF [6], 0.22 µM; in the assay on HFF [7] it was 1.6 µM; with HFF [8] it was 0.88 µM.
For the compound `C[C@H]1OC(n2c(Cl)c(C=O)c3cc(Cl)c(Cl)cc32)C(O)[C@@H]1O` (single isomer, unassigned), the IC50 in assay [3] worked out at 25 µM; in the assay with HFF [1], 32 µM; in the assay on HFF [2], 0.3 µM; in assay [4], 20 µM.
As for `[N-]=[N+]=NC[C@H]1OC(n2c(Cl)c(C=O)c3cc(Cl)c(Cl)cc32)C(O)[C@@H]1O` (single isomer, unassigned), the IC50 in assay [3] was found to be 25 µM; with HFF [1], 32 µM; in the assay with HFF [2] it was 0.32 µM; in assay [4], 10 µM.
Taken in the same sequence, the figures for `C[C@H]1OC(n2c(Cl)c(C#N)c3cc(Cl)c(Cl)cc32)C(O)[C@@H]1O` (single isomer, unassigned) were 40 µM, 32 µM, 0.19 µM and 32 µM.
The like results for `N#Cc1c(Cl)n(C2O[C@H](CF)[C@@H](O)C2O)c2cc(Cl)c(Cl)cc12` (single isomer, unassigned) were, in that order, 50 µM, 32 µM, 2.7 µM and 40 µM.
Turning to `O=Cc1c(Cl)n(C2O[C@H](CF)[C@@H](O)C2O)c2cc(Cl)c(Cl)cc12` (single isomer, unassigned), the concentration for half-maximal inhibition (IC50) was found to be 20 µM in assay [3], 32 µM with HFF [1], 0.6 µM in the assay on HFF [2] and 20 µM in assay [4].
Regarding `Nc1nc2c(ncn2COC(CO)CO)c(=O)[nH]1` [GANCICLOVIR], the half-maximal inhibitory concentration (IC50) was over 100 µM in assay [3]; 2.5 µM in the assay on HFF [5]; over 100 µM with HFF [1]; 3.5 µM in assay [4]; 1.2 µM in the assay with HFF [6]; 1.2 µM in the assay with HFF [7]. The compound further gave a 50% inhibitory concentration (IC50) with HFF [8] of 1.2 µM.

The values are drawn from ChEMBL document CHEMBL1138814, “Synthesis, antiviral activity, and mode of action of some 3-substituted 2,5,6-trichloroindole 2'- and 5'-deoxyribonucleosides” (J Med Chem, 2004).
